Data taken from ChEMBL document CHEMBL1142136, “Contribution of target gene mutations and efflux to decreased susceptibility of Salmonella enterica serovar typhimurium to fluoroquinolones and other antimicrobials” (2007).

Assays:
Format in all cases: functional, Salmonella enterica subsp. enterica serovar Typhimurium
Salmonella typhimurium [1] = test: Antimicrobial activity against Salmonella enterica serovar Typhimurium CHS14 with GyrA D87G mutation
Summary of the method: (§1)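 MICs measured by broth microdilution on the Sensititre automated system and interpreted by CLSI broth microdilution standards. Ciprofloxacin was also tested by agar dilution, widening the range to 0.0075–128 μg/ml. Quality control strains were E. coli ATCC 25922 and 35218, E. faecalis ATCC 29212, S. aureus ATCC 29213 and P. aeruginosa ATCC 27853.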

Salmonella typhimurium [2] = test: Antimicrobial activity against Salmonella enterica serovar Typhimurium S21-2 gyrA+ with ParC S80I mutation; summary of the method: as §1
Salmonella typhimurium [3] = test: Antimicrobial activity against Salmonella enterica serovar Typhimurium CS9 acrAB::Kan with GyrA S83F, D87N, ParC S80I mutation; summary of the method: as §1
Salmonella typhimurium [4] = test: Antimicrobial activity against Salmonella enterica serovar Typhimurium S21 gyrA+; summary of the method: as §1
Salmonella typhimurium [5] = test: Antimicrobial activity against Salmonella enterica serovar Typhimurium CS9 with GyrA S83F, D87N, ParC S80I mutation; summary of the method: as §1
Salmonella typhimurium [6] = test: Antimicrobial activity against Salmonella enterica serovar Typhimurium CS3 tolC::Kan with GyrA S83F, D87N, parC S80I mutation; summary of the method: as §1
Salmonella typhimurium [7] = test: Antimicrobial activity against Salmonella enterica serovar Typhimurium CHS38 gyrA+ with GyrA D87G mutation; summary of the method: as §1
Salmonella typhimurium [8] = test: Antimicrobial activity against Salmonella enterica serovar Typhimurium S21-3 gyrA+ with ParC S80I mutation; summary of the method: as §1
Salmonella typhimurium [9] = test: Antimicrobial activity against Salmonella enterica serovar Typhimurium S21-3 with GyrA S83F, ParC S80I mutation; summary of the method: as §1
Salmonella typhimurium [10] = test: Antimicrobial activity against Salmonella enterica serovar Typhimurium CS1 tolC::Kan with GyrA S83F, D87N, ParC S80I mutation; summary of the method: as §1
Salmonella typhimurium [11] = test: Antimicrobial activity against Salmonella enterica serovar Typhimurium CS3 gyrA+ with GyrA S83F, D87N, ParC S80I mutation; summary of the method: as §1
Salmonella typhimurium [12] = test: Antimicrobial activity against Salmonella enterica serovar Typhimurium S21-3 acrAB::Kan with GyrA S83F, ParC S80I mutation; summary of the method: as §1
Salmonella typhimurium [13] = test: Antimicrobial activity against Salmonella enterica serovar Typhimurium CHS14 tolC::Kan with GyrA D87G mutant; summary of the method: as §1
Salmonella typhimurium [14] = test: Antimicrobial activity against Salmonella enterica serovar Typhimurium CS1 with GyrA S83F, D87N, ParC S80I mutation; summary of the method: as §1
Salmonella typhimurium [15] = test: Antimicrobial activity against Salmonella enterica serovar Typhimurium CHS38 with GyrA D87G mutation; summary of the method: as §1
Salmonella typhimurium [16] = test: Antimicrobial activity against Salmonella enterica serovar Typhimurium S21 tolC::Kan
Summary of the method: (§2)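 MICs by automated broth microdilution panels, interpreted to CLSI broth microdilution standards. Ciprofloxacin additionally tested by agar dilution across 0.0075 to 128 μg/ml. Quality control strains: E. coli ATCC 25922 and 35218, Enterococcus faecalis ATCC 29212, S. aureus ATCC 29213, P. aeruginosa ATCC 27853. Test strains are kanamycin-marked deletion mutants of ground-beef isolate S21.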

Salmonella typhimurium [17] = test: Antimicrobial activity against Salmonella enterica serovar Typhimurium CS9 tolC::Kan with GyrA S83F, D87N, ParC S80I mutation; summary of the method: as §1
Salmonella typhimurium [18] = test: Antimicrobial activity against Salmonella enterica serovar Typhimurium CHS18 acrAB::Kan with GyrA S38F mutation; summary of the method: as §1
Salmonella typhimurium [19] = test: Antimicrobial activity against Salmonella enterica serovar Typhimurium CS1 acrAB::Kan with GyrA S83F, D87N, ParC S80I mutation; summary of the method: as §1
Salmonella typhimurium [20] = test: Antimicrobial activity against Salmonella enterica serovar Typhimurium S21-4 with GyrA S83F, ParC S80I mutation; summary of the method: as §1
Salmonella typhimurium [21] = test: Antimicrobial activity against Salmonella enterica serovar Typhimurium S21-4 acrAB::Kan with GyrA S83F, ParC S80I mutation; summary of the method: as §1
Salmonella typhimurium [22] = test: Antimicrobial activity against Salmonella enterica serovar Typhimurium CHS18 gyrA+ with GyrA S38F mutation; summary of the method: as §1
Salmonella typhimurium [23] = test: Antimicrobial activity against Salmonella enterica serovar Typhimurium S21-2 tolC::Kan with GyrA S83F, ParC S80I mutation; summary of the method: as §1
Salmonella typhimurium [24] = test: Antimicrobial activity against Salmonella enterica serovar Typhimurium S21-2 with GyrA S83F, ParC S80I mutation; summary of the method: as §1
Salmonella typhimurium [25] = test: Antimicrobial activity against Salmonella enterica serovar Typhimurium CHS38 acrAB::Kan with GyrA D87G mutation; summary of the method: as §1
Salmonella typhimurium [26] = test: Antimicrobial activity against Salmonella enterica serovar Typhimurium CHS18 with GyrA S38F mutation; summary of the method: as §1
Salmonella typhimurium [27] = test: Antimicrobial activity against Salmonella enterica serovar Typhimurium S21 acrAB::Kan; summary of the method: as §2
Salmonella typhimurium [28] = test: Antimicrobial activity against Salmonella enterica serovar Typhimurium CS3 with GyrA S83F, D87N, ParC S80I mutation; summary of the method: as §1
Salmonella typhimurium [29] = test: Antimicrobial activity against Salmonella enterica serovar Typhimurium S21-4 tolC::Kan with GyrA S83F, ParC S80I mutation; summary of the method: as §1
Salmonella typhimurium [30] = test: Antimicrobial activity against Salmonella enterica serovar Typhimurium CHS14 acrAB::Kan with GyrA D87G mutation; summary of the method: as §1
Salmonella typhimurium [31] = test: Antimicrobial activity against Salmonella enterica serovar Typhimurium S21-1 tolC::Kan with GyrA S83F mutation; summary of the method: as §1
Salmonella typhimurium [32] = test: Antimicrobial activity against Salmonella enterica serovar Typhimurium GyrA S21-1 acrAB::Kan with GyrA S83F mutation; summary of the method: as §1
Salmonella typhimurium [33] = test: Antimicrobial activity against Salmonella enterica serovar Typhimurium S21-1 GyrA S83F mutant; summary of the method: as §1
Salmonella typhimurium [34] = test: Antimicrobial activity against Salmonella enterica serovar Typhimurium CS1 gyrA+ with GyrA S83F, D87N, ParC S80I mutation; summary of the method: as §1
Salmonella typhimurium [35] = test: Antimicrobial activity against Salmonella enterica serovar Typhimurium S21-4 gyrA+ with ParC S80I mutation; summary of the method: as §1
Salmonella typhimurium [36] = test: Antimicrobial activity against Salmonella enterica serovar Typhimurium CHS18 tolC::Kan with GyrA S38F mutation; summary of the method: as §1
Salmonella typhimurium [37] = test: Antimicrobial activity against Salmonella enterica serovar Typhimurium CHS14 gyrA+ with GyrA D87G mutation; summary of the method: as §1
Salmonella typhimurium [38] = test: Antimicrobial activity against Salmonella enterica serovar Typhimurium CHS38 tolC::Kan with GyrA D87G mutation; summary of the method: as §1
Salmonella typhimurium [39] = test: Antimicrobial activity against Salmonella enterica serovar Typhimurium S21-3 tolC::Kan with GyrA S83F, ParC S80I mutation; summary of the method: as §1
Salmonella typhimurium [40] = test: Antimicrobial activity against Salmonella enterica serovar Typhimurium S21-2 acrAB::Kan with GyrA S83F, ParC S80I mutation; summary of the method: as §1
Salmonella typhimurium [41] = test: Antimicrobial activity against Salmonella enterica serovar Typhimurium CS3 acrAB::Kan with GyrA S83F, D87N, ParC S80I mutation; summary of the method: as §1
Salmonella typhimurium [42] = test: Antimicrobial activity against Salmonella enterica serovar Typhimurium CS9 gyrA+ with GyrA S83F, D87N, ParC S80I mutation; summary of the method: as §1
Salmonella typhimurium [43] = test: Antimicrobial activity against Salmonella enterica serovar Typhimurium S21-1 gyrA+; summary of the method: as §1
Salmonella typhimurium [44] = test: Antimicrobial activity against Salmonella enterica serovar Typhimurium S21; summary of the method: as §1

Measured: MIC

C[C@H]1COc2c(N3CCN(C)CC3)c(F)cc3c(=O)c(C(=O)O)cn1c23.C[C@H]1COc2c(N3CCN(C)CC3)c(F)cc3c(=O)c(C(=O)O)cn1c23.O [LEVOFLOXACIN]
0.12 µg/mL: Salmonella typhimurium [12] | Salmonella typhimurium [15] | Salmonella typhimurium [39] | Salmonella typhimurium [40]
0.25 µg/mL: Salmonella typhimurium [1] | Salmonella typhimurium [2] | Salmonella typhimurium [21] | Salmonella typhimurium [26] | Salmonella typhimurium [29]
1 µg/mL: Salmonella typhimurium [6] | Salmonella typhimurium [8] | Salmonella typhimurium [10] | Salmonella typhimurium [17] | Salmonella typhimurium [24]
> 16 µg/mL: Salmonella typhimurium [9] | Salmonella typhimurium [20]
0.5 µg/mL: Salmonella typhimurium [33]
< 0.015 µg/mL: Salmonella typhimurium [7] | Salmonella typhimurium [13] | Salmonella typhimurium [16] | Salmonella typhimurium [27] | Salmonella typhimurium [38]
2 µg/mL: Salmonella typhimurium [3] | Salmonella typhimurium [19] | Salmonella typhimurium [35] | Salmonella typhimurium [41]
0.03 µg/mL: Salmonella typhimurium [4] | Salmonella typhimurium [18] | Salmonella typhimurium [25] | Salmonella typhimurium [30] | Salmonella typhimurium [36] | Salmonella typhimurium [43] | Salmonella typhimurium [44]
8 µg/mL: Salmonella typhimurium [5] | Salmonella typhimurium [14] | Salmonella typhimurium [28]
0.06 µg/mL: all other assays above
